Assay results as given in ChEMBL document CHEMBL1124476, “1-(2-aminoethyl)-6-aryl-4H- [1,2,4]triazolo[4,3-a][1,4]benzodiazepines with diuretic and natriuretic activity” (J Med Chem, 1989).

Key:
[1] = Diuretic activity at 40 mg/kg (screening dose-84 umol/kg) in male […] in a one stage experiment; T/C = urine vol of treated rats / urine vol of control rats; format: functional
Outline: (§1)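 40 mg/kg given by gavage in 25 mL/kg 0.9% saline with 0.5% (carboxymethyl)cellulose. Four rats per agent, two per metabolism cage; 20 controls; 5 h urine. T/C = treated/control urine volume. Stage-1 T/C of 1.66 or more leads to stage 2; product T/C1·T/C2 of 3.34 or more counts as active.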

[2] = Diuretic activity at 40 mg/kg (screening dose-90.1 umol/kg) in […] in a one stage experiment; T/C = urine vol of treated rats / urine vol of control rats; format: functional; outline: as §1
[3] = Diuretic activity at 40 mg/kg (screening dose-84.7 umol/kg) in […] in a one stage experiment; T/C = urine vol of treated rats / urine vol of control rats; format: functional; outline: as §1
Rattus norvegicus [4] = organism: Rattus norvegicus; experiment: […]; format: ADME, organism-based, Urine; parameters: dose 10 mg/kg, route oral; details: in vivo, po, 10 mg/kg
Outline: (§2)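 Male Sprague-Dawley rats, about 160 g, fasted 24 h and water withheld 1 1/2 h beforehand; food and water withheld during the test. Dosing by gavage with 25 mL/kg 0.9% saline containing 0.5% (carboxymethyl)cellulose, agent dissolved or suspended. Three cages of two rats each per dose, held in metabolism cages. Urine collected over 5 h. Volume given in mL, Na+ in mequiv. Significance versus control at P < 0.05.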

Rattus norvegicus [5] = organism: Rattus norvegicus; experiment: […]; format: ADME, organism-based, Urine; parameters: dose 100 mg/kg, route oral; details: in vivo, po, 100 mg/kg; outline: as §2
Rattus norvegicus [6] = organism: Rattus norvegicus; experiment: […]; format: ADME, organism-based, Urine; parameters: dose 3 mg/kg, route oral; details: in vivo, po, 3 mg/kg; outline: as §2
Rattus norvegicus [7] = organism: Rattus norvegicus; experiment: […]; format: ADME, organism-based, Urine; parameters: dose 0.3 mg/kg, route oral; details: in vivo, po, 0.3 mg/kg
Outline: (§3)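 Dose-response test in male Sprague-Dawley rats of about 160 g, fasted 24 h, with water withheld 1½ h before and during the test. Each rat got a single gavage of 25 mL/kg 0.9% saline with 0.5% carboxymethylcellulose carrying the agent (0.3–100 mg/kg range). Rats were housed two per metabolism cage, and urine was collected for 5 h. Mean urine volume (mL) was compared with controls (P < 0.05).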

Rattus norvegicus [8] = organism: Rattus norvegicus; experiment: […]; format: ADME, organism-based, Urine; parameters: dose 1 mg/kg, route oral; details: in vivo, po, 1 mg/kg; outline: as §3
Rattus norvegicus [9] = experiment: Mean excretion of potassium in conscious rats at a dose of 10 mg/kg given orally; format: ADME, organism-based; parameters: dose 10 mg/kg, route oral; details: in vivo, po
Outline: (§4)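 Secondary dose-response in male Sprague-Dawley rats (~160 g), fasted and hydrated as in the primary screen. Oral gavage at 0.3-100 mg/kg in 25 mL/kg saline/0.5% CMC, three cages of two rats per dose. Urine collected 5 h; Na, K, Cl, HCO3 measured. Values are mean excretion (mequiv), compared with controls at P < 0.05.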

Rattus norvegicus [10] = experiment: Mean excretion of potassium in conscious rats at a dose of 100 mg/kg given orally; format: ADME, organism-based; parameters: dose 100 mg/kg, route oral; details: in vivo, po; outline: as §4
Rattus norvegicus [11] = experiment: Mean excretion of potassium in conscious rats at a dose of 3.0 mg/kg given orally; format: ADME, organism-based; parameters: dose 3 mg/kg, route oral; details: in vivo, po; outline: as §4
Rattus norvegicus [12] = experiment: Mean excretion of potassium in conscious rats at a dose of 30 mg/kg given orally; format: ADME, organism-based; parameters: dose 30 mg/kg, route oral; details: in vivo, po; outline: as §4
Rattus norvegicus [13] = experiment: Mean excretion of sodium in conscious rats at a dose of 0.3 mg/kg given orally; format: ADME, organism-based; parameters: dose 0.3 mg/kg, route oral; details: in vivo, po; outline: as §2
Rattus norvegicus [14] = experiment: Mean excretion of […] in conscious rats at a dose of 1.0 mg/kg given orally; format: ADME, organism-based; parameters: dose 1 mg/kg, route oral; details: in vivo, po; outline: as §2
Rattus norvegicus [15] = experiment: Mean excretion of sodium in conscious rats at a dose of 10 mg/kg given orally; format: ADME, organism-based; parameters: dose 10 mg/kg, route oral; details: in vivo, po; outline: as §2
Rattus norvegicus [16] = experiment: Mean excretion of sodium in conscious rats at a dose of 100 mg/kg given orally; format: ADME, organism-based; parameters: dose 100 mg/kg, route oral; details: in vivo, po; outline: as §2
Rattus norvegicus [17] = experiment: Mean excretion of sodium in conscious rats at a dose of 3.0 mg/kg given orally; format: ADME, organism-based; parameters: dose 3 mg/kg, route oral; details: in vivo, po; outline: as §2
Rattus norvegicus [18] = experiment: Mean excretion of sodium in conscious rats at a dose of 30 mg/kg given orally; format: ADME, organism-based; parameters: dose 30 mg/kg, route oral; details: in vivo, po; outline: as §2
Rattus norvegicus [19] = experiment: Mean excretion of chloride in conscious rats at a dose of 1.0 mg/kg given orally; format: ADME, organism-based; parameters: dose 1 mg/kg, route oral; details: in vivo, po; outline: as §4
Rattus norvegicus [20] = experiment: Mean excretion of chloride in conscious rats at a dose of 10 mg/kg given orally; format: ADME, organism-based; parameters: dose 10 mg/kg, route oral; details: in vivo, po; outline: as §4
Rattus norvegicus [21] = experiment: Mean excretion of chloride in conscious rats at a dose of 100 mg/kg given orally; format: ADME, organism-based; parameters: dose 100 mg/kg, route oral; details: in vivo, po; outline: as §4
Rattus norvegicus [22] = experiment: Mean excretion of chloride in conscious rats at a dose of 30 mg/kg given orally; format: ADME, organism-based; parameters: dose 30 mg/kg, route oral; details: in vivo, po; outline: as §4
Rattus norvegicus [23] = experiment: Mean excretion of chloride in conscious rats at a dose of 3.0 mg/kg given orally; format: ADME, organism-based; parameters: dose 3 mg/kg, route oral; details: in vivo, po; outline: as §4
Rattus norvegicus [24] = experiment: (§5) Mean excretion of Cl- in conscious rats at a dose of 0.3 mg/kg given orally; format: ADME, organism-based, Urine; parameters: dose 0.3 mg/kg, route oral; details: in vivo, po; outline: as §3
Rattus norvegicus [25] = experiment: Mean excretion of potassium in conscious rats at a dose of 1.0 mg/kg given orally; format: ADME, organism-based; parameters: dose 1 mg/kg, route oral; details: in vivo, po; outline: as §4
Rattus norvegicus [26] = experiment: Mean excretion of potassium in conscious rats at a dose of 0.3 mg/kg given orally; format: ADME, organism-based; parameters: dose 0.3 mg/kg, route oral; details: in vivo, po; outline: as §4
Rattus norvegicus [27] = organism: Rattus norvegicus; experiment: […]; format: ADME, organism-based, Urine; parameters: dose 30 mg/kg, route oral; details: in vivo, po, 30 mg/kg; outline: as §2
[28] = Mean excretion of Cl- in conscious rats at a dose of 1.0 mg/kg given orally; format: functional, Urine; details: route oral; outline: as §3
[29] = as §5; format: functional, Urine; details: route oral; outline: as §3

Structure (SMILES) | Mean urine volume (Rattus norvegicus [4]) [mL] | Mean urine volume (Rattus norvegicus [5]) [mL] | Mean urine volume (Rattus norvegicus [6]) [mL] | Mean excretion of K+ (Rattus norvegicus [9]) [m equiv] | Mean excretion of K+ (Rattus norvegicus [10]) [m equiv] | Mean excretion of K+ (Rattus norvegicus [11]) [m equiv] | Mean excretion of K+ (Rattus norvegicus [12]) [m equiv] | Mean excretion of Na+ (Rattus norvegicus [13]) [m equiv] | Mean excretion of Na+ (Rattus norvegicus [14]) [m equiv] | Mean excretion of Na+ (Rattus norvegicus [15]) [m equiv] | Mean excretion of Na+ (Rattus norvegicus [16]) [m equiv] | Mean excretion of Na+ (Rattus norvegicus [17]) [m equiv] | Mean excretion of Na+ (Rattus norvegicus [18]) [m equiv] | Mean excretion of K+ (Rattus norvegicus [25]) [m equiv] | Mean excretion of K+ (Rattus norvegicus [26]) [m equiv] | Mean urine volume (Rattus norvegicus [27]) [mL] | also measured
CN(C)CC(c1ccccc1)c1nnc2n1-c1ccc(Cl)cc1C(c1ccc(Cl)cc1)=NC2 (stereo not given) |  |  |  |  |  |  |  |  |  |  |  |  |  |  |  |  | T/C 1 [1]: 1.49
Clc1ccc2c(c1)C(c1ccccc1)=NCc1nnc(C(CN3CCCC3)c3ccccc3)n1-2 (stereo not given) |  |  |  |  |  |  |  |  |  |  |  |  |  |  |  |  | T/C 1 [2]: 1.33
COc1cccc(C2=NCc3nnc(C(CN(C)C)c4ccccc4)n3-c3ccc(Cl)cc32)c1 (stereo not given) |  |  |  |  |  |  |  |  |  |  |  |  |  |  |  |  | T/C 1 [3]: 1.34
CN(C)CC(c1ccccc1)c1nnc2n1-c1ccccc1C(c1ccccc1)=NC2.Cl (stereo not given) |  |  |  |  |  |  |  |  |  |  |  |  |  |  |  |  | T/C 1 [2]: 1.48
Nc1nc(N)c2nc(-c3ccccc3)c(N)nc2n1 | 6.45 | 7.01 | 4.32 | 0.08 | 0.06 | 0.1 | 0.04 | 0.4 | 0.6 | 1 | 0.88 | 0.83 | 1.41 | 0.1 | 0.12 | 9.28 | Mean urine volume (Rattus norvegicus [7]): 2.22 mL; Mean urine volume (Rattus norvegicus [8]): 3.5 mL; Mean excretion of Cl- (Rattus norvegicus [19]): 0.68 m equiv; Mean excretion of Cl- (Rattus norvegicus [20]): 0.81 m equiv; Mean excretion of Cl- (Rattus norvegicus [21]): 0.7 m equiv; Mean excretion of Cl- (Rattus norvegicus [22]): 1.15 m equiv; Mean excretion of Cl- (Rattus norvegicus [23]): 0.74 m equiv; Mean excretion of Cl- (Rattus norvegicus [24]): 0.47 m equiv
NS(=O)(=O)c1cc(C(=O)O)c(NCc2ccco2)cc1Cl [FUROSEMIDE] | 8.48 | 27.8 | 5.23 | 0.34 | 0.67 | 0.27 | 0.46 | 0.82 | 0.83 | 1.13 | 3.52 | 0.86 | 2.37 | 0.21 | 0.22 | 18.3 | Mean urine volume [28]: 4.7 mL; Mean urine volume [29]: 4.45 mL
NS(=O)(=O)c1cc2c(cc1Cl)NCNS2(=O)=O [HYDROCHLOROTHIAZIDE] | 9.24 | 10.61 | 8.48 | 0.31 | 0.36 | 0.34 | 0.3 | 1.32 | 1.59 | 1.86 | 1.9 | 1.66 | 1.86 | 0.32 | 0.26 | 10.03 | Mean urine volume [28]: 8.87 mL; Mean urine volume [29]: 7.18 mL; Mean excretion of Cl- (Rattus norvegicus [19]): 1.77 m equiv; Mean excretion of Cl- (Rattus norvegicus [20]): 1.91 m equiv; Mean excretion of Cl- (Rattus norvegicus [21]): 2.09 m equiv; Mean excretion of Cl- (Rattus norvegicus [22]): 2.03 m equiv; Mean excretion of Cl- (Rattus norvegicus [23]): 1.78 m equiv; Mean excretion of Cl- (Rattus norvegicus [24]): 1.42 m equiv
